Laboratory results taken from ChEMBL document CHEMBL1649562, “Emergence of high levels of extended-spectrum-beta-lactamase-producing gram-negative bacilli in the Asia-Pacific region: data from the Study for Monitoring Antimicrobial Resistance Trends (SMART) program, 2007” (2009).
Activity calls are given as the source filed them.

How the values were obtained:
Escherichia coli [1] = assay: Antimicrobial activity against extended spectrum beta-lactamase-expressing Escherichia coli assessed as percent susceptible isolates by CLSI method; format: functional
Klebsiella pneumoniae [2] = assay: Antimicrobial activity against extended spectrum beta-lactamase-expressing Klebsiella pneumoniae assessed as percent susceptible isolates by CLSI method; format: functional
Klebsiella aerogenes [3] = assay: Antimicrobial activity against Enterobacter aerogenes assessed as percent susceptible isolates by CLSI method; format: functional
Enterobacter cloacae [4] = assay: Antimicrobial activity against Enterobacter cloacae assessed as percent susceptible isolates by CLSI method; format: functional
Pseudomonas aeruginosa [5] = assay: Antimicrobial activity against Pseudomonas aeruginosa assessed as percent susceptible isolates by CLSI method; format: functional
Klebsiella oxytoca [6] = assay: Antimicrobial activity against extended spectrum beta-lactamase-deficient Klebsiella oxytoca assessed as percent susceptible isolates by CLSI method; format: functional
Escherichia coli [7] = assay: Antimicrobial activity against extended spectrum beta-lactamase-deficient Escherichia coli assessed as percent susceptible isolates by CLSI method; format: functional
Citrobacter freundii [8] = assay: Antimicrobial activity against Citrobacter freundii assessed as percent susceptible isolates by CLSI method; format: functional
Klebsiella pneumoniae [9] = assay: Antimicrobial activity against extended spectrum beta-lactamase-deficient Klebsiella pneumoniae assessed as percent susceptible isolates by CLSI method; format: functional
Proteus mirabilis [10] = assay: Antimicrobial activity against Proteus mirabilis assessed as percent susceptible isolates by CLSI method; format: functional
Klebsiella oxytoca [11] = assay: Antimicrobial activity against extended spectrum beta-lactamase-expressing Klebsiella oxytoca assessed as percent susceptible isolates by CLSI method; format: functional
Escherichia coli [12] = assay: Antimicrobial activity against extended spectrum beta-lactamase-deficient Escherichia coli assessed as percent susceptible isolates by CLSI method in presence of beta-lactamase inhibitor Sulbactam; format: functional
Procedure, shortened: (§1)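 ESBL status was assigned when the ceftazidime or cefotaxime MIC fell at least eightfold (three doubling dilutions) with clavulanic acid, compared with the drug alone. Isolates were identified locally at each site. MICs came from uniform dehydrated broth microdilution panels under CLSI procedure, with susceptibility by CLSI criteria. Daily QC used E. coli ATCC 25922, K. pneumoniae ATCC 700603 (ESBL-positive) and P. aeruginosa ATCC 27853.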

Pseudomonas aeruginosa [13] = assay: Antimicrobial activity against Pseudomonas aeruginosa assessed as percent susceptible isolates by CLSI method in presence of beta-lactamase inhibitor Sulbactam; format: functional, organism-based
Procedure, shortened: (§2)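 Site laboratories identified isolates by their local methods. MICs were read from dehydrated broth microdilution panels, the same panel at all sites, following CLSI procedure. Susceptibility was categorized by CLSI interpretive criteria. QC ran daily at each site with E. coli ATCC 25922, K. pneumoniae ATCC 700603 and P. aeruginosa ATCC 27853.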

Proteus mirabilis [14] = assay: Antimicrobial activity against Proteus mirabilis assessed as percent susceptible isolates by CLSI method in presence of beta-lactamase inhibitor Sulbactam; format: functional; procedure, shortened: as §2
Enterobacter cloacae [15] = assay: Antimicrobial activity against Enterobacter cloacae assessed as percent susceptible isolates by CLSI method in presence of beta-lactamase inhibitor Sulbactam; format: functional; procedure, shortened: as §2
Citrobacter freundii [16] = assay: Antimicrobial activity against Citrobacter freundii assessed as percent susceptible isolates by CLSI method in presence of beta-lactamase inhibitor Sulbactam; format: functional; procedure, shortened: as §2
Klebsiella pneumoniae [17] = assay: Antimicrobial activity against extended spectrum beta-lactamase-deficient Klebsiella pneumoniae assessed as percent susceptible isolates by CLSI method in presence of beta-lactamase inhibitor Sulbactam; format: functional; procedure, shortened: as §1
Klebsiella aerogenes [18] = assay: Antimicrobial activity against Enterobacter aerogenes assessed as percent susceptible isolates by CLSI method in presence of beta-lactamase inhibitor Sulbactam; format: functional; procedure, shortened: as §2
Escherichia coli [19] = assay: Antimicrobial activity against extended spectrum beta-lactamase-expressing Escherichia coli assessed as percent susceptible isolates by CLSI method in presence of beta-lactamase inhibitor Sulbactam; format: functional; procedure, shortened: as §1
Klebsiella oxytoca [20] = assay: Antimicrobial activity against extended spectrum beta-lactamase-expressing Klebsiella oxytoca assessed as percent susceptible isolates by CLSI method in presence of beta-lactamase inhibitor Sulbactam; format: functional; procedure, shortened: as §1
Klebsiella pneumoniae [21] = assay: Antimicrobial activity against extended spectrum beta-lactamase-expressing Klebsiella pneumoniae assessed as percent susceptible isolates by CLSI method in presence of beta-lactamase inhibitor Sulbactam; format: functional; procedure, shortened: as §1
Klebsiella oxytoca [22] = assay: Antimicrobial activity against extended spectrum beta-lactamase-deficient Klebsiella oxytoca assessed as percent susceptible isolates by CLSI method in presence of beta-lactamase inhibitor Sulbactam; format: functional; procedure, shortened: as §1
Escherichia coli [23] = assay: Antimicrobial activity against extended spectrum beta-lactamase-deficient Escherichia coli assessed as percent susceptible isolates by CLSI method in presence of beta-lactamase inhibitor tazobactem; format: functional; procedure, shortened: as §1
Klebsiella pneumoniae [24] = assay: Antimicrobial activity against extended spectrum beta-lactamase-expressing Klebsiella pneumoniae assessed as percent susceptible isolates by CLSI method in presence of beta-lactamase inhibitor tazobactem; format: functional; procedure, shortened: as §1
Proteus mirabilis [25] = assay: Antimicrobial activity against Proteus mirabilis assessed as percent susceptible isolates by CLSI method in presence of beta-lactamase inhibitor tazobactem; format: functional; procedure, shortened: as §2
Escherichia coli [26] = assay: Antimicrobial activity against extended spectrum beta-lactamase-expressing Escherichia coli assessed as percent susceptible isolates by CLSI method in presence of beta-lactamase inhibitor tazobactem; format: functional; procedure, shortened: as §1
Klebsiella oxytoca [27] = assay: Antimicrobial activity against extended spectrum beta-lactamase-expressing Klebsiella oxytoca assessed as percent susceptible isolates by CLSI method in presence of beta-lactamase inhibitor tazobactem; format: functional; procedure, shortened: as §1
Pseudomonas aeruginosa [28] = assay: Antimicrobial activity against Pseudomonas aeruginosa assessed as percent susceptible isolates by CLSI method in presence of beta-lactamase inhibitor tazobactem; format: functional; procedure, shortened: as §2
Klebsiella aerogenes [29] = assay: Antimicrobial activity against Enterobacter aerogenes assessed as percent susceptible isolates by CLSI method in presence of beta-lactamase inhibitor tazobactem; format: functional; procedure, shortened: as §2
Klebsiella pneumoniae [30] = assay: Antimicrobial activity against extended spectrum beta-lactamase-deficient Klebsiella pneumoniae assessed as percent susceptible isolates by CLSI method in presence of beta-lactamase inhibitor tazobactem; format: functional; procedure, shortened: as §1
Enterobacter cloacae [31] = assay: Antimicrobial activity against Enterobacter cloacae assessed as percent susceptible isolates by CLSI method in presence of beta-lactamase inhibitor tazobactem; format: functional; procedure, shortened: as §2
Citrobacter freundii [32] = assay: Antimicrobial activity against Citrobacter freundii assessed as percent susceptible isolates by CLSI method in presence of beta-lactamase inhibitor tazobactem; format: functional; procedure, shortened: as §2
Klebsiella oxytoca [33] = assay: Antimicrobial activity against extended spectrum beta-lactamase-deficient Klebsiella oxytoca assessed as percent susceptible isolates by CLSI method in presence of beta-lactamase inhibitor tazobactem; format: functional; procedure, shortened: as §1

## C[C@@H](O)[C@H]1C(=O)N2C(C(=O)O)=C(S[C@@H]3CN[C@H](C(=O)Nc4cccc(C(=O)O)c4)C3)[C@H](C)[C@H]12
Escherichia coli [1]
  Activity: 96%
Klebsiella pneumoniae [2]
  Activity: 86%
Klebsiella aerogenes [3]
  Activity: 97%
Enterobacter cloacae [4]
  Activity: 94%
Pseudomonas aeruginosa [5]
  Activity: inactive
Klebsiella oxytoca [6]
  Activity: 100%
Escherichia coli [7]
  Activity: 100%
Citrobacter freundii [8]
  Activity: 98%
Klebsiella pneumoniae [9]
  Activity: 99%
Proteus mirabilis [10]
  Activity: 100%
Klebsiella oxytoca [11]
  Activity: 100%

## NCC[C@H](O)C(=O)N[C@@H]1C[C@H](N)[C@@H](O[C@H]2O[C@H](CN)[C@@H](O)[C@H](O)[C@H]2O)[C@H](O)[C@H]1O[C@H]1O[C@H](CO)[C@@H](O)[C@H](N)[C@H]1O [AMIKACIN]
Escherichia coli [1]
  Activity: 87%
Klebsiella pneumoniae [2]
  Activity: 73%
Klebsiella aerogenes [3]
  Activity: 83%
Enterobacter cloacae [4]
  Activity: 92%
Pseudomonas aeruginosa [5]
  Activity: 85%
Klebsiella oxytoca [6]
  Activity: 100%
Escherichia coli [7]
  Activity: 98%
Citrobacter freundii [8]
  Activity: 84%
Klebsiella pneumoniae [9]
  Activity: 99%
Proteus mirabilis [10]
  Activity: 92%
Klebsiella oxytoca [11]
  Activity: 86%

## CC1(C)S[C@@H]2[C@H](NC(=O)[C@H](N)c3ccccc3)C(=O)N2[C@H]1C(=O)O [AMPICILLIN]
Escherichia coli [12]
  Activity: 43%
Pseudomonas aeruginosa [13]
  Activity: inactive
Proteus mirabilis [14]
  Activity: 72%
Enterobacter cloacae [15]
  Activity: 17%
Citrobacter freundii [16]
  Activity: 37%
Klebsiella pneumoniae [17]
  Activity: 76%
Klebsiella aerogenes [18]
  Activity: 31%
Escherichia coli [19]
  Activity: 5%
Klebsiella oxytoca [20]
  Activity: 5%
Klebsiella pneumoniae [21]
  Activity: 6%
Klebsiella oxytoca [22]
  Activity: 76%

## CO/N=C(\C(=O)N[C@@H]1C(=O)N2C(C(=O)O)=C(COC(C)=O)CS[C@H]12)c1csc(N)n1 [CEFOTAXIME]
Escherichia coli [1]
  Activity: 5%
Klebsiella pneumoniae [2]
  Activity: 9%
Klebsiella aerogenes [3]
  Activity: 48%
Enterobacter cloacae [4]
  Activity: 49%
Pseudomonas aeruginosa [5]
  Activity: 14%
Klebsiella oxytoca [6]
  Activity: 97%
Escherichia coli [7]
  Activity: 97%
Citrobacter freundii [8]
  Activity: 43%
Klebsiella pneumoniae [9]
  Activity: 97%
Proteus mirabilis [10]
  Activity: 77%
Klebsiella oxytoca [11]
  Activity: 14%

## CO[C@@]1(NC(=O)Cc2cccs2)C(=O)N2C(C(=O)O)=C(COC(N)=O)CS[C@@H]21 [CEFOXITIN]
Escherichia coli [1]
  Activity: 66%
Klebsiella pneumoniae [2]
  Activity: 61%
Klebsiella aerogenes [3]
  Activity: 22%
Enterobacter cloacae [4]
  Activity: 7%
Pseudomonas aeruginosa [5]
  Activity: inactive
Klebsiella oxytoca [6]
  Activity: 97%
Escherichia coli [7]
  Activity: 89%
Citrobacter freundii [8]
  Activity: 16%
Klebsiella pneumoniae [9]
  Activity: 87%
Proteus mirabilis [10]
  Activity: 95%
Klebsiella oxytoca [11]
  Activity: 64%

## CC(C)(O/N=C(\C(=O)N[C@@H]1C(=O)N2C(C(=O)[O-])=C(C[n+]3ccccc3)CS[C@H]12)c1csc(N)n1)C(=O)O [CEFTAZIDIME]
Escherichia coli [1]
  Activity: 29%
Klebsiella pneumoniae [2]
  Activity: 20%
Klebsiella aerogenes [3]
  Activity: 46%
Enterobacter cloacae [4]
  Activity: 53%
Pseudomonas aeruginosa [5]
  Activity: 66%
Klebsiella oxytoca [6]
  Activity: 97%
Escherichia coli [7]
  Activity: 95%
Citrobacter freundii [8]
  Activity: 43%
Klebsiella pneumoniae [9]
  Activity: 97%
Proteus mirabilis [10]
  Activity: 89%
Klebsiella oxytoca [11]
  Activity: 27%

## CO/N=C(\C(=O)N[C@@H]1C(=O)N2C(C(=O)O)=C(CSc3nc(=O)c(O)nn3C)CS[C@H]12)c1csc(N)n1 [CEFTRIAXONE]
Escherichia coli [1]
  Activity: 4%
Klebsiella pneumoniae [2]
  Activity: 10%
Klebsiella aerogenes [3]
  Activity: 55%
Enterobacter cloacae [4]
  Activity: 48%
Pseudomonas aeruginosa [5]
  Activity: 19%
Klebsiella oxytoca [6]
  Activity: 97%
Escherichia coli [7]
  Activity: 96%
Citrobacter freundii [8]
  Activity: 45%
Klebsiella pneumoniae [9]
  Activity: 97%
Proteus mirabilis [10]
  Activity: 77%
Klebsiella oxytoca [11]
  Activity: 9%

## C[C@@H](O)[C@H]1C(=O)N2C(C(=O)O)=C(SCCNC=N)C[C@H]12 [IMIPENEM ANHYDROUS]
Escherichia coli [1]
  Activity: 98%
Klebsiella pneumoniae [2]
  Activity: 97%
Klebsiella aerogenes [3]
  Activity: 97%
Enterobacter cloacae [4]
  Activity: 98%
Pseudomonas aeruginosa [5]
  Activity: 71%
Klebsiella oxytoca [6]
  Activity: 100%
Escherichia coli [7]
  Activity: 100%
Citrobacter freundii [8]
  Activity: 100%
Klebsiella pneumoniae [9]
  Activity: 100%
Proteus mirabilis [10]
  Activity: 100%
Klebsiella oxytoca [11]
  Activity: 100%

## C[C@H]1COc2c(N3CCN(C)CC3)c(F)cc3c(=O)c(C(=O)O)cn1c23.C[C@H]1COc2c(N3CCN(C)CC3)c(F)cc3c(=O)c(C(=O)O)cn1c23.O [LEVOFLOXACIN]
Escherichia coli [1]
  Activity: 21%
Klebsiella pneumoniae [2]
  Activity: 43%
Klebsiella aerogenes [3]
  Activity: 83%
Enterobacter cloacae [4]
  Activity: 79%
Pseudomonas aeruginosa [5]
  Activity: 73%
Klebsiella oxytoca [6]
  Activity: 97%
Escherichia coli [7]
  Activity: 72%
Citrobacter freundii [8]
  Activity: 77%
Klebsiella pneumoniae [9]
  Activity: 94%
Proteus mirabilis [10]
  Activity: 84%
Klebsiella oxytoca [11]
  Activity: 41%

## CCN1CCN(C(=O)N[C@@H](C(=O)N[C@@H]2C(=O)N3[C@@H]2SC(C)(C)[C@@H]3C(=O)O)c2ccccc2)C(=O)C1=O [PIPERACILLIN]
Escherichia coli [23]
  Activity: 94%
Klebsiella pneumoniae [24]
  Activity: 57%
Proteus mirabilis [25]
  Activity: 97%
Escherichia coli [26]
  Activity: 83%
Klebsiella oxytoca [27]
  Activity: 68%
Pseudomonas aeruginosa [28]
  Activity: 81%
Klebsiella aerogenes [29]
  Activity: 69%
Klebsiella pneumoniae [30]
  Activity: 94%
Enterobacter cloacae [31]
  Activity: 71%
Citrobacter freundii [32]
  Activity: 71%
Klebsiella oxytoca [33]
  Activity: 100%
